Screening results deposited in PubChem by several laboratories.
Only a selection was taken, and hits are over-represented in it overall.
Hsp70 act: switches on Hsp70 transcription | HeLa Hsp70 promoter luciferase reporter, luminescence; scaled: vehicle 0, proteasome-inhibitor control 100% | AID 1203 | activation, % at 10 µM | 200,000 compounds, 0.04% hits;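 active means activation above the mean across all tested compounds plus 3 SD, cutoff set per campaign, cut at about 5.5% in these data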;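 further: 100% = MG132 at 30 µM as the positive control and 0% = DMSO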
L major viab: Leishmania major promastigote growth inhibition. inhibition, % at 10 µM. 200,000 compounds, 9% hits. Leishmania major promastigotes, resazurin fluorescence viability; in the data active means inhibition above about 50%;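 further: promastigotes grown with compound for 44 hours at 28 °C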
HSF-1 act: increases HSF-1 driven luciferase reporter signal; NIH3T3-HGL HSF-1 luciferase reporter, MG132, 8 h; 100% = twice DMSO control signal; activation, % at 9 µM; 300,000 compounds, 1.7% hits;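 active means mean replicate activation of at least 50% with a set share of replicates each reaching 50%; inconclusive means only one of those two conditions met; inactive means mean below 50% and too few replicates reaching it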;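 further: 0% = median of the neutral control wells and 100% = twice that signal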
T cruzi repl: T. cruzi replication inhibition | T. cruzi beta-gal in NIH3T3, luminescence, 90 h | inhibition, % (concentration not given with the values) | 300,000 compounds, 1.4% hits | AID 1885;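 active means mean inhibition across valid replicates above about 55%, limit read from the data; inconclusive means mean below that limit but half or more replicates reach it; inactive means mean below it, under half of replicates reach it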;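 further: signal also drops with host cell toxicity which is not excluded here; 0% = plate median of DMSO wells and 100% = zero luminescence signal; higher percent means less beta-gal luminescence so fewer parasites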
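System: mouse NIH/3T3 fibroblasts infected with β-gal-expressing T. cruzi Tulahuen C4 / Input: NIH/3T3 cells, 5,000 per well / Buffer or medium: Low-serum DMEM with 2% FBS / Probe or stimulus: 5000 reporter trypomastigotes per well / Schedule: ≥90 h infection period, 3 h prior cell attachment / Measured by: GalScreen luminescence, 60 min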
HSF1 inh: HSF1 inhibition; NIH3T3-HGL HSE-luciferase, MG132-induced, luminescence 8 h; active compounds read low; activity change, negative = inhibition, % at 7.5 µM (by protocol); 300,000 compounds, 0.77% hits; AID 2098;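 active means more than half of replicate wells show activity change below -50%, luminescence cut by over half; inconclusive means some wells, but at most half, below -50%; inactive means no replicate well below -50%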;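 further: luciferase reports HSF-1 transcriptional activity via heat shock element; 0% = median of DMSO wells and -100% = zero luminescence signal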
The depositor's hits bear a star; ? = inconclusive; . = no result shown.

SMILES	Hsp70 act	L major viab	HSF-1 act	T cruzi repl	HSF1 inh
COc1cc(OC)cc(C(=O)N[C@H](C(=O)NC23CC4CC(CC(C4)C2)C3)C(C)C)c1	0	64*	-8	23	2
CC(C)(C)c1nc(-c2ccccc2)nc2c1OCCC2	.	.	5	10	-7
Cc1ccc(NC(=O)COC(=O)c2ccc3c(c2)OCO3)cc1S(=O)(=O)N1CCCCC1	0	-6	56*	-2	18
CCn1c(/C=C/Nc2ccccc2)[n+](CC)c2ccc(Cl)cc21	0	91*	10	-8	-12
c1ccc(Cc2nnc(-c3ccccc3)o2)cc1	0	-1	29	-17	20
Cc1ccc(S(=O)(=O)/C(C#N)=C/c2c(N3CC(C)OC(C)C3)nc3c(C)cccn3c2=O)cc1 (centres undefined)	0	97*	-22	-6	-8
O=C(NC(Cc1ccc(F)cc1)C(=O)O)c1ccccc1 (centres undefined)	0	70*	-5	4	-3
COc1ccc2nc(NC(=O)CSc3cn[nH]n3)sc2c1	.	.	49	20	27
Cc1ccc(NC(=O)c2ccc(NS(=O)(=O)/C=C/c3ccccc3)cc2)nc1	.	.	13	10	4
Cc1ccc(OCC(=O)N2CCc3ccccc3C2)c(C)c1	.	.	10	21	7
NNC(=O)CNC(c1ccccc1)c1cc(Br)ccc1N (centres undefined)	.	.	7	2	10
Cc1ccc2nc(NC(=O)C(NS(=O)(=O)c3cccc4nsnc34)C(C)C)sc2c1 (centres undefined)	0	96*	-1	18	-1
Nc1c2c(nc3sc4c(c13)CCCC4)-c1ccccc1CC2	.	.	-19	2	-14
CCOc1ccccc1NC(=S)NCc1ccco1	1	6	52*	-14	20
OC1CCN(Cc2ccc(OCc3ccccc3)cc2)CC1	.	.	-18	61*	-13
c1ccc(/N=C2\N=C(Nc3ccccn3)c3ccccc32)nc1	.	.	3	65*	-9
CCN(CC)S(=O)(=O)c1cc(NC(=O)C(C)N(C)CC(=O)Nc2c(C)cccc2C)ccc1C (centres undefined)	0	68*	7	18	-3
CSc1nc(C(=O)N2CCCC(C(=O)c3ccc(Cl)cc3)C2)cs1 (centres undefined)	0	-2	2	-7	-2
COc1cc2c(cc1OC)CN(Cc1cc(=O)oc3cc(C)c(C)cc13)CC2	0	5	33	3	4
CCOC(=O)n1n[n+]([O-])c2ccccc21	0	-6	-12	-7	-11
CC[N+](CC)(CC)CCCCOc1ccc2c(c1)C(=O)c1cc(OCCCC[N+](CC)(CC)CC)ccc1-2	.	.	25	10	-4
C[C@@H](CN=[N+]=[N-])CN1CC[C@H](C(C)(C)C)CCC1=O	.	.	2	-6	6
CC1(C)Cc2c(sc3nc(C4CCCCC4)n(N)c(=O)c23)CO1	.	.	-1	-11	-3
CCC(C)c1ccccc1NC(=O)c1cccnc1 (centres undefined)	0	-4	-5	-7	7
COc1cc(OC)c(N(C)C(=O)CCNC(=O)Cn2cnc3ccccc3c2=O)cc1Cl	0	-9	5	3	-2
SMILES	Hsp70 act	L major viab	HSF-1 act	T cruzi repl	HSF1 inh
O=C(NNc1ccc(O)cc1)c1ccc(Br)cc1	0	98*	21	42	-5
Cc1cc(/C=C2\SC(=S)N(C)C2=O)c(C)n1-c1cccc(O)c1	.	.	-37	10	-29
c1ccc(Cn2ncc3ccccc32)cc1	0	-8	7	-15	-11
CC(C)CN(C(=O)CN1CCN(c2ccc([N+](=O)[O-])cc2)CC1)c1c(N)n(CC(C)C)c(=O)[nH]c1=O	0	-7	23	0	-2
CC(NC(=O)C1CCCN1S(=O)(=O)c1ccccc1)c1ccccc1 (centres undefined)	.	.	18	2	11
O=c1c2ccccc2nnn1CSc1ccccc1F	0	-4	82*	3	29
Cn1c(N)c(C(=O)CCl)c(=O)n(Cc2ccccc2)c1=O	0	62*	-5	4	-2
CC(OC(=O)c1cccc(-n2cnnn2)c1)C(=O)N(C)c1ccccc1 (centres undefined)	.	.	-1	2	7
O=C(CNC(=O)c1ccccc1)N/N=C/C=C/c1ccccc1	.	.	9	-17	1
Cc1ccc(-n2c(C)cc(C3=NNC(=NC4CC4)SC3)c2C)cc1C	0	87*	12	17	6
CCS(=O)(=O)N1CCN(C(=O)c2ccccc2)CC1	0	-4	-88	-13	-86*
C=CCSc1n[nH]c(-c2ccc(OCCCC)cc2)n1	0	7	66*	25	35
Cc1c(C(=O)Nc2ccc3c(c2)OCCO3)sc2nc(-c3ccccc3)cn12	0	56*	35	22	11
O=C(COC(=O)C1CC(=O)N(Cc2ccccc2)C1)Nc1ccccc1F (centres undefined)	0	8	0	-11	-4
c1ccc(-c2nc(NCc3cccnc3)c3oc4ccccc4c3n2)cc1	0	88*	76*	56*	55
COc1ccccc1N1Cc2ccc(OC)c(OC)c2C1=O	.	.	-1	-16	1
COc1ccccc1CNC(c1ccccc1)c1ccccc1	.	.	28	13	8
CSc1cccc(NC(=O)CSc2ccc(Cl)cc2)c1	0	54*	11	-13	9
COc1ccc(OCc2nnc(SCC(=O)Nc3ccccc3Cl)o2)cc1	.	.	7	3	1
COC(=O)c1c(NC(=O)c2ccc([N+](=O)[O-])o2)sc2c1CCN(C(C)C)C2	.	.	169*	7	110
CCn1c2ccccc2c2cc(CN3CCN(S(=O)(=O)CC)CC3)ccc21	0	28	9	21	-5
CCCC(=O)Nc1cccc(Oc2nc(C)cc(C)c2C#N)c1	0	52*	3	9	-6
CCN(CC)CCn1c2ccccc2c2nc3ccc([N+](=O)[O-])cc3cc21	.	.	121*	43	89
CC(c1ccccc1)N1CCN(C(=O)CCl)CC1 (centres undefined)	0	76*	-94	1	-94*
COc1ccc(OC)c(/C=C/C(=O)c2ccc3c(c2)OCCO3)c1	.	.	66*	-12	53
Oc1c(N=Nc2ccccn2)ccc2ccccc12	0	100*	265*	73*	184
